Measured values pooled from the literature.
Protocols differ between the studies behind these lines.
Target: Serine/threonine-protein kinase NLK (NLK, Homo sapiens, UniProt Q9UBE8)
Residues used in one study (Q9UBE8 1-527): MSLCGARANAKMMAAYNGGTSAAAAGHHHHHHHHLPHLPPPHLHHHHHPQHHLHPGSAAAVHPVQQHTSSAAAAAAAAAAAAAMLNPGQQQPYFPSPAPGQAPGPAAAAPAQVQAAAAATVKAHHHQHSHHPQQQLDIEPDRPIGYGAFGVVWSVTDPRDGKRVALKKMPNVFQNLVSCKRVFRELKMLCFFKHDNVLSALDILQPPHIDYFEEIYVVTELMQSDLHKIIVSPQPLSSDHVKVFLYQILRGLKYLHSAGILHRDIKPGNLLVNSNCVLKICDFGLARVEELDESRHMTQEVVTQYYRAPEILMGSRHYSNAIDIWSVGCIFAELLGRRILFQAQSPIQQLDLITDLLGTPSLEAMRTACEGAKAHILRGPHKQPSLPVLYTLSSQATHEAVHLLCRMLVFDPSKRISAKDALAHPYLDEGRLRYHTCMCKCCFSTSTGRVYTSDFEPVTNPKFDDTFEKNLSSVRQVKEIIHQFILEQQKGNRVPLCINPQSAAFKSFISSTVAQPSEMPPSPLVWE

| Compound | test | setting | measurement | value |
| --- | --- | --- | --- | --- |
| Cn1cc(-c2cc(F)cc(N3CCn4c(cc5c4CCCC5)C3=O)c2CO)cc(Nc2ccc(N3CCN(C4COC4)CC3)cn2)c1=O | enzyme activity, inhibitor | 0.1 µM | inhibition | -4% |
| COc1cc(Nc2ncc(F)c(Nc3ccc4c(n3)NC(=O)C(C)(C)O4)n2)cc(OC)c1OC | binding | 10 µM | inhibition | 0% |
| Nc1ncc(-c2nc(N3CCOCC3)nc(N3CCOCC3)n2)c(C(F)F)n1 | binding, competition with immobilised ligand | 10 µM | remaining binding | 88% |
| COc1ncccc1-c1cnn2ccc(N3CCN(C(=O)OC(C)C)CC3)nc12 | binding, competition with immobilised ligand | 1 µM | remaining binding | 100% |
| O=c1[nH]c2ccccc2n1C1CCN(Cc2ccc(-c3[nH]c4cc5ncnc5cc4nc3-c3ccccc3)cc2)CC1 | cell-free assay | 0.5 µM | remaining signal | 104% |
| N#CC1(c2ccccn2)CCN(Cc2cc(C(=O)O)c(=O)n3ccccc23)CC1 | cell-free assay, competition with immobilised ligand | 1 µM | remaining binding | 100% |
| Cc1nn(C)cc1-c1nc2c(N3CCN(Cc4ccc(Cl)cc4)CC3)c(Cl)cnc2[nH]1 | binding, competition with immobilised ligand | 1 µM | remaining binding | 72% |
| Cn1cc(-c2cccc(N3CCc4c(sc5c4CC(C)(C)C5)C3=O)c2CO)cc(Nc2ccncn2)c1=O | enzyme activity, inhibitor | 1 µM | inhibition | -10% |
| Cn1cncc1[C@@](O)(COc1ccc(C#N)cc1-c1ccc(OC(F)(F)F)cc1)c1ccc(C#N)cc1 | cell-free assay, competition with immobilised ligand | 1 µM | remaining binding | 100% |
